Measurements published in article PMC2788151 (Journal of immunology (Baltimore, Md. : 1950), 2009).
Non-standard residues stand in square brackets, D forms with d. Residues, ends and D or L forms follow the SMILES beside them. No end group written: not given here. *: point of attachment. Biotin = O=C1N[C@H]2[C@H](CS[C@H]2CCCCC(=O)*)N1; pY = N[C@@H](Cc1ccc(OP(=O)(O)O)cc1)C(=O)O

Legend:
[1] = biological target: T1, Recombinant human Dok1 PTB domain (amino acids 140–268) (Homo sapiens, UniProt Q99704); assay type: binding
T1 sequence (Q99704 140-268): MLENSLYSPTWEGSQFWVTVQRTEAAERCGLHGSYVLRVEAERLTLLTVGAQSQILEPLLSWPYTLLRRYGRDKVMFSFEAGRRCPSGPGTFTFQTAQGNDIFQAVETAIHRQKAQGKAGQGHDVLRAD
Summary of the method: (§1)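 On a BIAcore 3000, ~4000 RU streptavidin was amine-coupled to CM5 chips at 25°C, then 50–150 RU biotinylated human phosphotyrosine peptides (CD200R tail, singly or doubly phosphorylated) were captured. Increasing concentrations of monomeric recombinant soluble PTB domain were passed over at 37°C to reach equilibrium binding. Signal from non-phosphorylated-peptide or streptavidin-only flow cells was subtracted, and the data were fitted to hyperbolas.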

[2] = biological target: T2, Recombinant human Dok2 PTB domain (amino acids 133–259) (Homo sapiens, UniProt O60496); assay type: binding
T2 sequence (O60496 133-259): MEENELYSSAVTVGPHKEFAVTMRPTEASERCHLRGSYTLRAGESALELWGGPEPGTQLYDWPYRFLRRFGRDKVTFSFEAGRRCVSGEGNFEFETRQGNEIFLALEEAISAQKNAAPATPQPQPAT
Summary of the method: as §1

[3] = biological target: CD200R pY1 peptide (human); test: SPR
[4] = biological target: CD200R pY1,2 peptide (human); test: SPR
[5] = biological target: CD200R pY1,3 peptide (human); test: SPR
[6] = biological target: CD200R pY3 peptide (human); test: SPR
[7] = biological target: T3, Recombinant human Dok1 PTB domain (amino acids 140-268) (human, UniProt Q99704 140-268); test: SPR
T3 sequence (looked up): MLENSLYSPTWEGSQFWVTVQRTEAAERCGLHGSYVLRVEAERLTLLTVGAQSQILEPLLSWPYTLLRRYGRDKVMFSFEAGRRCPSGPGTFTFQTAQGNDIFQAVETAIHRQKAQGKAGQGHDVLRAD

[8] = biological target: T4, Recombinant human Dok2 PTB domain (amino acids 133-259) (human, UniProt O60496 133-259); test: SPR
T4 sequence (looked up): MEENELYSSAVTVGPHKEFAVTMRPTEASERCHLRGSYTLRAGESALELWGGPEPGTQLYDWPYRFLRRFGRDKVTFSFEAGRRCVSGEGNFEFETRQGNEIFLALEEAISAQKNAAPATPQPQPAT

Chain of CD200R pY3 peptide (human) (Q8TD46 309-329): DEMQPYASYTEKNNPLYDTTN

CSCC[C@H](NC(=O)[C@H](CCC(=O)O)NC(=O)[C@H](CC(=O)O)NC(=O)CCCC[C@@H]1SC[C@@H]2NC(=O)N[C@@H]21)C(=O)N[C@@H](CCC(N)=O)C(=O)N1CCC[C@H]1C(=O)N[C@@H](Cc1ccc(OP(=O)(O)O)cc1)C(=O)N[C@@H](C)C(=O)N[C@@H](CO)C(=O)N[C@@H](Cc1ccc(OP(=O)(O)O)cc1)C(=O)N[C@H](C(=O)N[C@@H](CCC(=O)O)C(=O)N[C@@H](CCCCN)C(=O)N[C@@H](CC(N)=O)C(=O)N[C@@H](CC(N)=O)C(=O)N1CCC[C@H]1C(=O)N[C@@H](CC(C)C)C(=O)N[C@@H](Cc1ccc(O)cc1)C(=O)N[C@@H](CC(=O)O)C(=O)N[C@H](C(=O)N[C@H](C(=O)N[C@@H](CC(N)=O)C(=O)O)[C@@H](C)O)[C@@H](C)O)[C@@H](C)O [CD200R pY1,2] (Biotin-DEMQP[pY]AS[pY]TEKNNPLYDTTN-OH)
Kd [1]: 8.4 µM

CSCC[C@H](NC(=O)[C@H](CCC(=O)O)NC(=O)[C@H](CC(=O)O)NC(=O)CCCC[C@@H]1SC[C@@H]2NC(=O)N[C@@H]21)C(=O)N[C@@H](CCC(N)=O)C(=O)N1CCC[C@H]1C(=O)N[C@@H](Cc1ccc(OP(=O)(O)O)cc1)C(=O)N[C@@H](C)C(=O)N[C@@H](CO)C(=O)N[C@@H](Cc1ccc(O)cc1)C(=O)N[C@H](C(=O)N[C@@H](CCC(=O)O)C(=O)N[C@@H](CCCCN)C(=O)N[C@@H](CC(N)=O)C(=O)N[C@@H](CC(N)=O)C(=O)N1CCC[C@H]1C(=O)N[C@@H](CC(C)C)C(=O)N[C@@H](Cc1ccc(OP(=O)(O)O)cc1)C(=O)N[C@@H](CC(=O)O)C(=O)N[C@H](C(=O)N[C@H](C(=O)N[C@@H](CC(N)=O)C(=O)O)[C@@H](C)O)[C@@H](C)O)[C@@H](C)O [CD200R pY1,3] (Biotin-DEMQP[pY]ASYTEKNNPL[pY]DTTN-OH)
Kd [1]: 6.2 µM | Kd [2]: 600 nM

CSCC[C@H](NC(=O)[C@H](CCC(=O)O)NC(=O)[C@H](CC(=O)O)NC(=O)CCCC[C@@H]1SC[C@@H]2NC(=O)N[C@@H]21)C(=O)N[C@@H](CCC(N)=O)C(=O)N1CCC[C@H]1C(=O)N[C@@H](Cc1ccc(OP(=O)(O)O)cc1)C(=O)N[C@@H](C)C(=O)N[C@@H](CO)C(=O)N[C@@H](Cc1ccc(O)cc1)C(=O)N[C@H](C(=O)N[C@@H](CCC(=O)O)C(=O)N[C@@H](CCCCN)C(=O)N[C@@H](CC(N)=O)C(=O)N[C@@H](CC(N)=O)C(=O)N1CCC[C@H]1C(=O)N[C@@H](CC(C)C)C(=O)N[C@@H](Cc1ccc(O)cc1)C(=O)N[C@@H](CC(=O)O)C(=O)N[C@H](C(=O)N[C@H](C(=O)N[C@@H](CC(N)=O)C(=O)O)[C@@H](C)O)[C@@H](C)O)[C@@H](C)O [CD200R pY1] (Biotin-DEMQP[pY]ASYTEKNNPLYDTTN-OH)
Kd [1]: 14 µM

CSCC[C@H](NC(=O)[C@H](CCC(=O)O)NC(=O)[C@H](CC(=O)O)NC(=O)CCCC[C@@H]1SC[C@@H]2NC(=O)N[C@@H]21)C(=O)N[C@@H](CCC(N)=O)C(=O)N1CCC[C@H]1C(=O)N[C@@H](Cc1ccc(O)cc1)C(=O)N[C@@H](C)C(=O)N[C@@H](CO)C(=O)N[C@@H](Cc1ccc(O)cc1)C(=O)N[C@H](C(=O)N[C@@H](CCC(=O)O)C(=O)N[C@@H](CCCCN)C(=O)N[C@@H](CC(N)=O)C(=O)N[C@@H](CC(N)=O)C(=O)N1CCC[C@H]1C(=O)N[C@@H](CC(C)C)C(=O)N[C@@H](Cc1ccc(OP(=O)(O)O)cc1)C(=O)N[C@@H](CC(=O)O)C(=O)N[C@H](C(=O)N[C@H](C(=O)N[C@@H](CC(N)=O)C(=O)O)[C@@H](C)O)[C@@H](C)O)[C@@H](C)O [CD200R pY3] (Biotin-DEMQPYASYTEKNNPL[pY]DTTN-OH)
Kd [1]: 7.3 µM | Kd [2]: 1400 nM

CC[C@H](C)[C@H](NC(=O)[C@H](CCC(=O)O)NC(=O)[C@@H](NC(=O)CCCC[C@@H]1SC[C@@H]2NC(=O)N[C@@H]21)[C@@H](C)O)C(=O)N[C@H](C(=O)N[C@@H](CC(N)=O)C(=O)N1CCC[C@H]1C(=O)N[C@@H](CC(N)=O)C(=O)N[C@@H](Cc1ccc(OP(=O)(O)O)cc1)C(=O)N[C@@H](CCSC)C(=O)NCC(=O)N[C@H](C(=O)NCC(=O)N1CCC[C@H]1C(=O)O)C(C)C)[C@@H](C)CC [SHIP pY917] (Biotin-TEIINPN[pY]MGVGP-OH)
Kd [1]: 13 µM

CSCC[C@H](NC(=O)[C@H](CCC(=O)O)NC(=O)CCCC[C@@H]1SC[C@@H]2NC(=O)N[C@@H]21)C(=O)N[C@@H](Cc1ccccc1)C(=O)N[C@@H](CCC(=O)O)C(=O)N[C@@H](CC(N)=O)C(=O)N1CCC[C@H]1C(=O)N[C@@H](CC(C)C)C(=O)N[C@@H](Cc1ccc(OP(=O)(O)O)cc1)C(=O)NCC(=O)N[C@@H](CO)C(=O)N[C@@H](CC(C)C)C(=O)N[C@@H](CO)C(=O)N[C@@H](CO)C(=O)O [SHIP pY1022] (Biotin-EMFENPL[pY]GSLSS-OH)
Kd [1]: 13 µM

Recombinant human Dok1 PTB domain (amino acids 140-268) (from UniProt Q99704 140-268) (domain or fragment)
Kd [3]: 14 µM | Kd [4]: 8.4 µM | Kd [5]: 6.2 µM | Kd [6]: 7.3 µM

Recombinant human Dok2 PTB domain (amino acids 133-259) (from UniProt O60496 133-259) (domain or fragment)
Kd [5]: 0.6 µM | Kd [6]: 1.4 µM

Biotin-CMEENEL[pY]SSAV [Dok2 pY139 peptide]
Kd [7]: 3.3 µM

Biotin-EMLENSL[pY]SPTW [Dok1 pY146 peptide]
Kd [7]: 6.9 µM

Biotin-TEIINPN[pY]MGVGP [SHIP pY917 peptide]
Kd [8]: > 30 µM
